This is a sample that favours compounds with a hit; in the whole collection about 1.9% have one here.
SKN-1 inh = C. elegans SKN-1 inhibition; C. elegans VP596 Pgst-4::GFP/RFP ratio, acrylamide-induced, 24 h; inhibition, % at 21.8 µM; hit rate 0.49% among 360,000;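 active = interference check ratio from 0.5 to 1.5 plus GFP to RFP signal ratio inhibition reaching or exceeding a fixed threshold, cut at about 30% in these data, passing the limit was not always enough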
NR2E3 ag-1 = human photoreceptor-specific nuclear receptor agonism. AID 602229. CHO-S Gal4-NCOR/VP16-NR2E3 two-hybrid, luciferase. hit rate 0.35% among 360,000. inhibition of corepressor binding, % at 3.98 µM;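 active = inhibition above the mean of all tested compounds plus 3 SD, cut at about 70% in these data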;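 note: 0% = DMSO with NR2E3 transfected cells and 100% = cells lacking NR2E3 construct; higher means lower luciferase signal from less NR2E3 corepressor binding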
PG9 Ab binder = small molecules binding HIV-1 gp120 antibody PG9; TR-FRET gp120-PG9 antibody binding; inhibition, % at 6.7 µM; hit rate 0.43% among 360,000; AID 624416; in the data active = inhibition above about 8.5%
Rev-erbA mod = Rev-erb alpha (human) modulation; Rev-erbα–FITC-DNA binding, fluorescence polarization, 90 min; hit rate 0.79% among 370,000; activity, % at 10 µM;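 active = activity above about 14%, limit read from the data; passing the limit was not always enough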;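 note: 0% = DMSO wells with 35 nM protein and 100% = DMSO wells with 750 nM protein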
Target sequence (P20393 whole entry, looked up): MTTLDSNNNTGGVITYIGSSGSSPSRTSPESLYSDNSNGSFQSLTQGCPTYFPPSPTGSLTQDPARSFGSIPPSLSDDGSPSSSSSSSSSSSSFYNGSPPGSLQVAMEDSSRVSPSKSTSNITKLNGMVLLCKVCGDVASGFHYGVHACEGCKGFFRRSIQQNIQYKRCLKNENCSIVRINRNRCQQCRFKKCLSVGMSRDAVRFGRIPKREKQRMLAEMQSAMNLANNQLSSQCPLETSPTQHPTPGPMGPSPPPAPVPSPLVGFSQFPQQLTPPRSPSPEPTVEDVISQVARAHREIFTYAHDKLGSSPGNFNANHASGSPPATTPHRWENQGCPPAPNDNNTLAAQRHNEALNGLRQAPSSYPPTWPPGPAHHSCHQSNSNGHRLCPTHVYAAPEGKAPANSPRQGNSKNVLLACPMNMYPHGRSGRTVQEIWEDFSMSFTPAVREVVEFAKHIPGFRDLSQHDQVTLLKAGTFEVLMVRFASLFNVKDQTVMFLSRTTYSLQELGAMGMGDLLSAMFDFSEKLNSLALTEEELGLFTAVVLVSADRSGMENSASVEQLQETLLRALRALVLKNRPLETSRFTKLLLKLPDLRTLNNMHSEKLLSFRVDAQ
NR2E3 ag-2 = agonists of human nuclear receptor NR2E3; Q9Y5X4; GST-NR2E3/biotin-RetCOR TR-FRET, 1536-well; inhibition of corepressor binding, % at 4.78 µM; hit rate 0.12% among 320,000; AID 2300;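 active = percent inhibition above the cutoff of mean plus 3 SD of all tested compounds, set per screening campaign, cut at about 20% in these data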;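 note: 0% = DMSO wells and 100% = biotin wells as full block of FRET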
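System: GST-tagged NR2E3 plus biotinylated RetCOR corepressor; Amount: 1.35 nM GST-tagged NR2E3 final; Dosing: single nominal compound dose of 4.8 µM; Schedule: 5 h incubation at 4 °C; Technique: TR-FRET with europium anti-GST and streptavidin-D2, 340 nm excitation; Controls: biotin wells as high control, 0.6% DMSO wells as low control.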
MT1-MMP act inh = blocks activation of human MT1-MMP; HT1080 RFP-PRO-GFP cells, GFP/RFP ratio fluorescence, overnight; percent of plate control window, DMSO zero; P50281; GFP/RFP ratio change, % at 20 µM; hit rate 0.061% among 360,000; AID 651647;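 active = GFP/RFP ratio change of at least 30% with cell ATP level not reduced by more than half and red fluorescence within 50% of control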
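Material – HT1080 RFP-PRO-GFP cells · Control set – DMSO wells and RFP-L50D-GFP cells · Incubation – overnight cell settling, then overnight compound exposure, 37 °C, 5% CO2 · Compound dosing – single-point 20 µM compound, 1% DMSO · Read-out – GFP/RFP fluorescence ratio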
PG9 binder conf = confirmation of small molecules binding HIV-1 gp120 antibody PG9; shares compounds with PG9 Ab binder; TR-FRET PG9 antibody binding, biochemical; inhibition, % at 6.7 µM; hit rate 90% among 1,500; AID 651571; in the data active = inhibition above about 9%
PGV04 Ab binding = binds control antibody PGV04 in PG9 binder counter-screen; shares compounds with PG9 Ab binder; TR-FRET PGV04 antibody-gp120 binding, biochemical; inhibition, % at 6.7 µM; hit rate 95% among 1,500; AID 651604; in the data active = inhibition above about 9.5%
MT1-MMP act val = validation of inhibitors of human MT1-MMP activation; shares compounds with MT1-MMP act inh; HT1080 RFP-PRO-GFP cells, GFP and RFP fluorescence ratio, overnight; inhibition, % at 20 µM; hit rate 10% among 200; AID 652235;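 active = inhibition of at least 50% in the primary cell screen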
Rev-erbA confirm = Rev-erb alpha (human) modulation, hit confirmation; shares compounds with Rev-erbA mod; Rev-erb alpha FITC-DNA binding, fluorescence polarization, 90 min; activation, % at 25 µM; hit rate 61% among 3,000;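 active = activation at or above a set limit, or at least 3 SD above the negative control mean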;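 note: 0% = 35 nM protein with DMSO and 100% = 750 nM protein high control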
RORg DNA counter = affects RORgamma DNA binding in a Rev-erb alpha counter-screen. AID 1259320. IC50, µM. hit rate 8% among 910. purified RORgamma protein-FITC-DNA binding, fluorescence polarization. shares compounds with Rev-erbA mod;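 active = Compounds whose fitted half-maximal concentration for disrupting protein-DNA binding is below 10 micromolar; the record names Rev-erb in its text, so the target is in doubt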
An asterisk follows results filed as active; i = inactive; · = no result given.

SMILES | SKN-1 inh | NR2E3 ag-1 | PG9 Ab binder | Rev-erbA mod | NR2E3 ag-2 | MT1-MMP act inh | PG9 binder conf | PGV04 Ab binding | Rev-erbA confirm | others
COc1ccc(OC)c(NC(=O)c2nnn(CCc3ccccc3)c2N)c1 | 8 | -19 | 0 | -4 | 4 | -3 | · | · | ·
Cn1c(-c2ccc(C=O)s2)nc2c3ccccc3c3ccccc3c21 | 9 | -52 | 8.9* | 135* | -2 | -7 | 6 | 8 | 114*
COc1ccc(N)cc1CN1CCN(c2ncc(Cc3ccccc3)cn2)CC1 | · | · | -2 | -4 | · | · | · | · | ·
C=CCN1C(=O)[C@@H](CC(=O)NCCC(C)C)[C@]2(C(=O)OC)CCCCC=C12 | · | · | · | 6 | · | · | · | · | ·
COC(=O)C1=C(C)N(C)C(=NCC2CC2)NC1c1cccc(F)c1 (stereo unspecified) | · | · | 1 | -1 | · | · | · | · | ·
COC(=O)c1c(-c2ccccc2)csc1NC(=O)c1ccco1 | 11 | -85 | 17* | 19* | 1 | 0 | 9.8* | 14* | 15
COc1ccc(-c2cc(NC(=O)Cc3c(C)[nH]c4ccccc34)ccc2Nc2cccnc2)cc1OC | · | · | 0 | 13 | · | · | · | · | ·
Cc1cc2cc(CNC(=O)Cc3ccc([N+](=O)[O-])cc3)ccc2n1C | 39* | -3 | 10* | -6 | 0 | 42* | 13* | 21* | · | MT1-MMP act val=3
COCCNc1nc(NCc2ccc(C)cc2C)c2sccc2n1 | 11 | 5 | 0 | -2 | · | -4 | · | · | ·
Cc1cccc2cc(C#N)c(SCC(=O)N3CC(=O)Nc4ccccc43)nc12 | 5 | 32 | 30* | 90* | -9 | -47 | 46* | 75* | 67* | RORg DNA counter=>40
CCOC(=O)[C@]12CCCC=C1N(CCCOC)C(=O)[C@@H]2CC(=O)NCCc1ccccc1OC | · | · | · | 1 | · | · | · | · | ·
COc1ccccc1NC(=O)COC(=O)c1ccc2c(c1)OCCO2 | 10 | -23 | 11* | 22* | 4 | -3 | 6 | 10* | 32* | RORg DNA counter=>40
N#Cc1c(-c2ccccc2)cc(-c2ccccc2)nc1Br | 6 | 19 | 8.7* | 29* | 6 | -6 | 14* | 17* | 10
O=C(CSc1ncnc2c1oc1ccccc12)Nc1cccc(F)c1 | 0 | -45 | 69* | 343* | 1 | 2 | 67* | 87* | 322* | RORg DNA counter=i
Cc1ccc(-n2nc3c(=O)n(CC(=O)NCCCc4ccccc4)nc(C)c3c2C)cc1 | -23 | 20 | -1 | 2 | 1 | 6 | · | · | ·
O=S(=O)(NCc1ccncc1)c1ccccc1 | 3 | 16 | 1 | 0 | 5 | 1 | · | · | ·
Cc1ccc2nc(SCC(=O)Nc3cc(C)on3)c(C)cc2c1 | 13 | -4 | 18* | 40* | -5 | -2 | 26* | 44* | 21*
N#Cc1ccc(CSc2nnc(NC(=O)c3ccc4ncsc4c3)s2)cc1 | 0 | -27 | 32* | 60* | i | 2 | 30* | 48* | 23*
CCOCCCn1c(SCC(=O)Nc2ccccc2)nc2ccccc2c1=O | -4 | -16 | 0 | 1 | -1 | -1 | · | · | ·
Cc1onc(-c2ccccc2)c1C(=O)Nc1nc(-c2cc(F)ccc2F)cs1 | -10 | -71 | 52* | 55* | 0 | 4 | 50* | 65* | 65* | RORg DNA counter=>40
CSc1nc(-c2ccc(Cl)cc2)nc(N)c1C#N | -1 | 7 | 25* | 29* | -3 | 1 | 49* | 67* | -2
COc1ccc(NC(=O)CSc2nnc(-c3cccs3)n2-c2ccccc2)cc1 | 12 | -7 | 22* | 25* | -193 | 2 | 33* | 57* | 21*
COC(=O)c1cc2c(c3c4cc(C)ccc4n(S(=O)(=O)c4ccc(OC)cc4)c13)C(=O)N(Cc1ccccc1OC)C2 | · | · | 1 | 7 | · | · | · | · | ·
N#Cc1ccsc1NC(=O)COC(=O)c1cc(Br)ccc1O | -4 | -49 | 34* | 48* | 9 | -3 | 38* | 60* | 32* | RORg DNA counter=>40
COc1ccc(OCC(O)CN2CCc3ccccc3C2)cc1 (stereo unspecified) | -3 | -8 | 0 | 10 | 0 | 0 | · | · | ·
SMILES | SKN-1 inh | NR2E3 ag-1 | PG9 Ab binder | Rev-erbA mod | NR2E3 ag-2 | MT1-MMP act inh | PG9 binder conf | PGV04 Ab binding | Rev-erbA confirm | others
O=C(Nc1ccc(F)c(Cl)c1)c1cc(C2CCCCN2C(=O)c2ccccc2)on1 (stereo unspecified) | -5 | -7 | -2 | -2 | · | -8 | · | · | ·
CCOC(=O)c1csc(NC(=O)C2CCCN(S(=O)(=O)c3ccc(Br)s3)C2)n1 (stereo unspecified) | · | · | · | 2 | · | · | · | · | ·
CC1(C)OC(=O)C2=C(CC(CCc3ccccc3)OC2c2ccc(Cl)c(Cl)c2)O1 (stereo unspecified) | · | · | 0 | 7 | · | · | · | · | ·
COc1cccc(CC(=O)Nc2nc(-c3ccc(F)c(F)c3)cs2)c1 | 8 | 1 | 1 | 1 | 1 | 0 | · | · | ·
CCn1c(=O)c(-c2nc3ccccc3[nH]2)c(O)c2ccccc21 | · | · | 44* | 32* | 4 | · | 43* | 49* | 1
CCN(C(=O)C1CCCN(c2nnc(-n3cccc3)s2)C1)c1ccccc1C (stereo unspecified) | · | · | · | 2 | · | · | · | · | ·
CC(=O)Nc1sc(C)c(C)c1C(=O)OCC(=O)NCc1ccc(F)cc1 | 11 | -22 | 9.3* | 17* | 5 | 1 | 13* | 19* | 16*
COC(=O)C1=C(C)N(Cc2ccccc2C(F)(F)F)C(=NCc2cccc(C(F)(F)F)c2)NC1c1cccc(Cl)c1 (stereo unspecified) | · | · | 0 | 5 | · | · | · | · | ·
O[C@@H]1C[C@H](c2ccc(Cl)cc2)N(Cc2cccs2)C[C@H]1n1cc(-c2ccc(F)cc2)nn1 | -8 | -3 | -3 | 3 | · | 4 | · | · | ·
COC(=O)c1cc2c(c3c4cc(OC)ccc4n(S(=O)(=O)c4ccccc4)c13)C(=O)N(C)C2 | · | · | -1 | 3 | · | · | · | · | ·
Cc1ccc(C(=O)N(C)[C@H]2C[C@H]3c4[nH]c5c(-c6ccccc6)cccc5c4CCN3C(=O)[C@H]2[C@H](C)O)cc1 | · | · | -1 | 3 | · | · | · | · | ·
Cc1ccc(-c2nc3ncccc3o2)cc1NC(=O)COc1ccccc1 | 0 | -6 | 9.1* | 22* | 0 | 4 | 13* | 18* | 9
